For 16 molecules, Km results are on record in publication PMC2906805 (The open enzyme inhibition journal, 2009).

The structures appear in SMILES notation.

The assay deals with T1, PMPMEase (EPL, esterase from porcine liver) (Sus scrofa, UniProt Q29550).
T1 sequence (Q29550 19-566): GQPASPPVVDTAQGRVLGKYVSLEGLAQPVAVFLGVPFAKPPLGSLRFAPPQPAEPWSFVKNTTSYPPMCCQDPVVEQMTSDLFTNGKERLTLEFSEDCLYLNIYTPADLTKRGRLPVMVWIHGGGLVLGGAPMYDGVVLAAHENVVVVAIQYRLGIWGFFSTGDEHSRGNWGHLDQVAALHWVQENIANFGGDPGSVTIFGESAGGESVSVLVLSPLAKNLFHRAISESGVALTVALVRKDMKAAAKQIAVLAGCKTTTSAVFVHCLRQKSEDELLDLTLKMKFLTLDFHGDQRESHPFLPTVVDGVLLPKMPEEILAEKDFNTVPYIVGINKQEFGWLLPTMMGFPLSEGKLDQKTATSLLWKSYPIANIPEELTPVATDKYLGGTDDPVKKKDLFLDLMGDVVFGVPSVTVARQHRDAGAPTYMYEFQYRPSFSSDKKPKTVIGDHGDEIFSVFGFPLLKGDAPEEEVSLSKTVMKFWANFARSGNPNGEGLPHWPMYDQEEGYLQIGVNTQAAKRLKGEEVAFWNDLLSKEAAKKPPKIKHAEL
Briefly: HPLC product assay with UV detection, Michaelis-Menten fit. The assay is classed as biochemical. An outline of the steps:
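Commercial porcine liver esterase (0.1 to 5 µg per assay, depending on substrate) was incubated with varying concentrations of S-alkylated cysteinyl ester substrates in 100 mM Tris-HCl, pH 7.4, with 5% DMSO at 37°C. Reactions were stopped, and acid products were quantified by reversed-phase HPLC at 260 nm (p-nitrobenzoyl substrates) or 214 nm (others). Base-hydrolysed substrate standards supplied the calibration. Km came from a Michaelis-Menten fit.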
For orientation: Km means the substrate concentration at which the rate is half of its maximum. As for `COC(=O)[C@@H](CSC/C=C(\C)CC/C=C(\C)CCC=C(C)C)NC(C)=O` [L-69, (S)-methyl 3-((2E,6E)-3,7,11-trimethyldodeca-2,6,10-trienylthio)-2-acetamidopropanoate], the Km was determined as 21 ± 4.2 µM.

Turning to `COC(=O)[C@@H](CSC/C=C(\C)CC/C=C(\C)CCC=C(C)C)NC(=O)c1ccc([N+](=O)[O-])cc1` [L-70, (S)-methyl 3-((2E,6E)-3,7,11-trimethyldodeca-2,6,10-trienylthio)-2-(4-nitrobenzamido)propanoate], the Km amounted to 11 ± 0.9 µM.

Take `COC(=O)[C@H](CSC/C=C(\C)CCC=C(C)C)NC(=O)c1ccc([N+](=O)[O-])cc1` [L-72, (R)-methyl 3-((E)-3,7-dimethylocta-2,6-dienylthio)-2-(4-nitrobenzamido)propanoate]: the Km was determined as 87 ± 12 µM.

Regarding `CCSC[C@H](NC(=O)c1ccc([N+](=O)[O-])cc1)C(=O)OC` [L-74, (R)-methyl 2-(4-nitrobenzamido)-3-(ethylthio)propanoate], the Km was determined as 505 ± 63 µM.

Regarding `CC(C)=CCC/C(C)=C/CC/C(C)=C/CSC[C@H](NC(=O)c1ccc([N+](=O)[O-])cc1)C(=O)OC(C)C` [L-75, (R)-isopropyl 3-((2E,6E)-3,7,11-trimethyldodeca-2,6,10-trienylthio)-2-(4-nitrobenzamido)propanoate], the Km was 5.9 ± 0.7 µM.

Consider `CCOC(=O)[C@H](CSC/C=C(\C)CC/C=C(\C)CCC=C(C)C)NC(=O)c1ccc([N+](=O)[O-])cc1` [L-76, (R)-ethyl 3-((2E,6E)-3,7,11-trimethyldodeca-2,6,10-trienylthio)-2-(4-nitrobenzamido)propanoate], for which the Km was 11 ± 0.9 µM.

In the case of `COC(=O)[C@H](CSCC=C(C)C)NC(=O)c1ccc([N+](=O)[O-])cc1` [L-77, (R)-methyl 3-(3-methylbut-2-enylthio)-2-(4-nitrobenzamido) propanoate], the Km worked out at 294 ± 25 µM.

Turning to `COC(=O)[C@H](CSC/C=C(\C)CC/C=C(\C)CC/C=C(\C)CCC=C(C)C)NC(=O)c1ccc([N+](=O)[O-])cc1` [L-80, (R)-methyl 3-((2E,6E,10E)-3,7,11,15-tetramethylhexadeca-2,6,10,14-tetraenylthio)-2-(4-nitrobenzamido) propanoate], the Km worked out at 15 ± 2.7 µM.

Regarding `COC(=O)[C@H](CSCCC(C)C)NC(=O)c1ccc([N+](=O)[O-])cc1` [L-81, (R)-methyl 2-(4-nitrobenzamido)-3-(isopentylthio)propanoate], the Km came to 960 ± 180 µM.

On to `COC(=O)[C@H](CSCC[C@@H](C)CCC=C(C)C)NC(=O)c1ccc([N+](=O)[O-])cc1` [L-83, (R)-methyl 3-((S)-3,7-dimethyloct-6-enylthio)-2-(4-nitrobenzamido)propanoate], for which the Km worked out at 56 ± 9.6 µM.

As for `COC(=O)[C@H](CSCC[C@H](C)CCC=C(C)C)NC(=O)c1ccc([N+](=O)[O-])cc1` [L-86, (R)-methyl 3-((R)-3,7-dimethyloct-6-enylthio)-2-(4-nitrobenzamido)propanoate], the Km amounted to 53 ± 7 µM.

As to `COC(=O)[C@H](CSCc1ccccc1)NC(=O)c1ccc([N+](=O)[O-])cc1` [L-93, (R)-methyl 2-(4-nitrobenzamido)-3-(benzylthio)propanoate], the Km amounted to 40.5 ± 3.7 µM.

For `COC(=O)CNC(=O)c1ccc([N+](=O)[O-])cc1` [L-102, methyl 2-(4-nitrobenzamido)acetate], the Km is 400 ± 115 µM.

In the case of `COC(=O)[C@H](C)NC(=O)c1ccc([N+](=O)[O-])cc1` [L-111, (S)-methyl 2-(4-nitrobenzamido)propanoate], the Km came to 300 ± 38 µM.

Take `COC(=O)[C@H](CSC/C=C(\C)CC/C=C(\C)CCC=C(C)C)NC(=O)CNC(=O)c1ccc([N+](=O)[O-])cc1` [RD-18, N-(4-Nitrobenzoylglycyl)-S-(trans, trans-farnesyl)cysteine methyl ester]: the Km was 8.4 ± 0.89 µM.

With `COC(=O)[C@H](CSC/C=C(\C)CC/C=C(\C)CCC=C(C)C)NC(=O)c1ccc([N+](=O)[O-])cc1` [RD-PNB, (R)-methyl 3-((2E,6E)-3,7,11-trimethyldodeca-2,6,10-trienylthio)-2-(4-nitrobenzamido)propanoate], the Km came out at 29 ± 2.2 µM.
